Source: ChEMBL document CHEMBL1159109, “Design and synthesis of some new quinoline-3-carbohydrazone derivatives as potential antimycobacterial agents” (Bioorg Med Chem Lett, 2010)
Values after ≈ are worked out from the molar mass of the structure shown.

Experiments:
[1] = system: Mycobacterium tuberculosis; assay: Antimycobacterial activity against Mycobacterium tuberculosis H37Rv ATCC 27294 after 7 days by resazurin assay; format: functional; settings: H37Rv ATCC 27294, 168 h
Procedure, shortened: (§1)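 Broth microdilution resazurin assay. Culture diluted to McFarland 2 standard in the same medium and added to fresh medium. Test compounds from 2 mg/mL DMF stocks, first tested at 1, 10 and 100, then at 0.3125–5; DMF-only controls. Incubated 37 °C for 7 days, then 0.01% resazurin added. Blue-to-pink change scored; MIC taken as lowest concentration preventing the colour change.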

[2] = system: Mycolicibacterium fortuitum; assay: Antimycobacterial activity against Mycobacterium fortuitum ATCC 19542 after 7 days by resazurin assay; format: functional; settings: ATCC 19542, 168 h
Procedure, shortened: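 M. fortuitum ATCC 19542 culture diluted to McFarland 2 standard in medium and dispensed into 96-well plates. Compounds came from 2 mg/mL DMF stocks and were screened at 1, 10 and 100, then retested at […]. Controls received DMF alone. After 7 days at 37 °C, 0.01% resazurin was added and colour read after 1 h at 37 °C. MIC was the level keeping the dye blue.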

[3] = system: Mycolicibacterium smegmatis; assay: Antimycobacterial activity against Mycobacterium smegmatis MC2 155 ATCC 19420 after 7 days by resazurin assay; format: functional; settings: MC2 155 ATCC 19420, 168 h; procedure, shortened: as §1
[4] = system: Mycobacterium; assay: Inhibition of Mycobacterium membrane bound ATP synthase; design: concentration or dose not given beside the values; settings: concentration not given here
[5] = system: Vero; assay: Cytotoxicity against african green monkey Vero cells after 72 hrs by MTT assay; format: cell-based; settings: Chlorocebus sabaeus
Procedure, shortened: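 Cells were exposed for 72 h, then viability was read as cellular conversion of MTT to formazan with a non-radioactive cell proliferation kit.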

Compound | MIC [1] [µg/mL] | MIC [2] [µg/mL] | MIC [3] [µg/mL] | inhibition [4] [%] | IC50 [5] [µg/mL]
COc1ccc(/C=N/NC(=O)c2cnc3ccc(F)cc3c2N[C@@H](CSc2ccccc2)CC(=O)N(C)C)c(F)c1 | 5 (≈ 8.66 µM) | > 100 | > 100 | 0 | –
COc1ccc(/C=N/NC(=O)c2cnc3c(C(F)(F)F)cccc3c2N[C@@H](CSc2ccccc2)CC(=O)N(C)C)cc1 | > 100 | > 100 | > 100 | 0 | –
CN(C)C(=O)C[C@H](CSc1ccccc1)Nc1c(C(=O)N/N=C/c2ccc(OC(F)(F)F)cc2)cnc2c(C(F)(F)F)cccc12 | 5 (≈ 7.53 µM) | 5 (≈ 7.53 µM) | > 100 | 90 | > 62.5
CSCC/C=N/NC(=O)c1cnc2c(C(F)(F)F)cccc2c1N[C@@H](CSc1ccccc1)CC(=O)N(C)C | 10 (≈ 17.3 µM) | > 100 | > 100 | 90 | –
CN(C)C(=O)C[C@H](CSc1ccccc1)Nc1c(C(=O)N/N=C/c2cccnc2)cnc2c(C(F)(F)F)cccc12 | 0.625 (≈ 1.08 µM) | 1 (≈ 1.72 µM) | 2.5 (≈ 4.31 µM) | > 95 | > 62.5
NNC(=O)c1ccncc1 [ISONIAZID] | 1 (≈ 7.29 µM) | 12.5 (≈ 91.1 µM) | 50 (≈ 365 µM) | > 95 | > 62.5
CN(C)C(=O)C[C@H](CSc1ccccc1)Nc1c(C(=O)N/N=C/c2cccc(OC(F)(F)C(F)F)c2)cnc2c(C(F)(F)F)cccc12 | 1 (≈ 1.44 µM) | 2.5 (≈ 3.59 µM) | 5 (≈ 7.19 µM) | > 95 | > 62.5
CN(C)C(=O)C[C@H](CSc1ccccc1)Nc1c(C(=O)N/N=C/c2ccc(F)cc2)cnc2c(C(F)(F)F)cccc12 | 5 (≈ 8.37 µM) | 10 (≈ 16.7 µM) | > 100 | 90 | > 62.5
CSc1ccccc1/C=N/NC(=O)c1cnc2ccc(F)cc2c1N[C@@H](CSc1ccccc1)CC(=O)N(C)C | > 100 | > 100 | > 100 | 0 | –
CN(C)C(=O)C[C@H](CSc1ccccc1)Nc1c(C(=O)N/N=C/c2cccnc2)cnc2ccc(F)cc12 | 5 (≈ 9.42 µM) | 10 (≈ 18.8 µM) | > 100 | 90 | > 62.5
CN(C)C(=O)C[C@H](CSc1ccccc1)Nc1c(C(=O)N/N=C/c2cccc(OC(F)(F)C(F)F)c2)cnc2ccc(F)cc12 | 0.625 (≈ 0.968 µM) | 1 (≈ 1.55 µM) | 2.5 (≈ 3.87 µM) | > 95 | > 62.5
COc1ccc(/C=N/NC(=O)c2cnc3ccc(F)cc3c2N[C@@H](CSc2ccccc2)CC(=O)N(C)C)cc1 | 10 (≈ 17.9 µM) | > 100 | > 100 | 0 | –
CSCC/C=N/NC(=O)c1cnc2ccc(F)cc2c1N[C@@H](CSc1ccccc1)CC(=O)N(C)C | > 100 | > 100 | > 100 | 0 | –
CN(C)C(=O)C[C@H](CSc1ccccc1)Nc1c(C(=O)N/N=C/c2ccccc2F)cnc2c(C(F)(F)F)cccc12 | 2.5 (≈ 4.18 µM) | > 100 | 5 (≈ 8.37 µM) | 90 | > 62.5
CN(C)C(=O)C[C@H](CSc1ccccc1)Nc1c(C(=O)N/N=C/c2ccccc2F)cnc2ccc(F)cc12 | 1 (≈ 1.83 µM) | 5 (≈ 9.13 µM) | 10 (≈ 18.3 µM) | > 95 | > 62.5
CN(C)C(=O)C[C@H](CSc1ccccc1)Nc1c(C(=O)N/N=C/c2cc(F)ccc2O)cnc2ccc(F)cc12 | 10 (≈ 17.7 µM) | > 100 | > 100 | 0 | –
CN(C)C(=O)C[C@H](CSc1ccccc1)Nc1c(C(=O)N/N=C/c2cc(F)ccc2O)cnc2c(C(F)(F)F)cccc12 | 10 (≈ 16.3 µM) | > 100 | > 100 | 0 | –
CN(C)C(=O)C[C@H](CSc1ccccc1)Nc1c(C(=O)N/N=C/c2ccc(F)cc2)cnc2ccc(F)cc12 | 1 (≈ 1.83 µM) | 5 (≈ 9.13 µM) | 10 (≈ 18.3 µM) | 95 | > 62.5
CN(C)C(=O)C[C@H](CSc1ccccc1)Nc1c(C(=O)N/N=C/c2ccc(OC(F)(F)F)cc2)cnc2ccc(F)cc12 | 2.5 (≈ 4.07 µM) | 5 (≈ 8.15 µM) | > 100 | 90 | > 62.5
COc1ccc(/C=N/NC(=O)c2cnc3ccc(F)cc3c2N[C@@H](CSc2ccccc2)CC(=O)N(C)C)cc1O | 5 (≈ 8.69 µM) | 5 (≈ 8.69 µM) | > 100 | 90 | > 62.5
CN(C)C(=O)C[C@H](CSc1ccccc1)Nc1c(C(=O)N/N=C/c2ccc(Br)s2)cnc2c(C(F)(F)F)cccc12 | 10 (≈ 15 µM) | > 100 | > 100 | 90 | > 62.5
CCCCCCCC/C=N/NC(=O)c1cnc2c(C(F)(F)F)cccc2c1N[C@@H](CSc1ccccc1)CC(=O)N(C)C | 1 (≈ 1.62 µM) | 5 (≈ 8.12 µM) | 10 (≈ 16.2 µM) | > 95 | > 62.5
CSc1ccccc1/C=N/NC(=O)c1cnc2c(C(F)(F)F)cccc2c1N[C@@H](CSc1ccccc1)CC(=O)N(C)C | > 100 | > 100 | > 100 | 0 | –
COc1ccc(/C=N/NC(=O)c2cnc3c(C(F)(F)F)cccc3c2N[C@@H](CSc2ccccc2)CC(=O)N(C)C)cc1O | 5 (≈ 7.99 µM) | 10 (≈ 16 µM) | > 100 | 90 | > 62.5
CN(C)C(=O)C[C@H](CSc1ccccc1)Nc1c(C(=O)N/N=C/c2ccc(Br)s2)cnc2ccc(F)cc12 | > 100 | > 100 | > 100 | 0 | –
CO[C@H]1/C=C/O[C@@]2(C)Oc3c(C)c(O)c4c(O)c(c(/C=N/N5CCN(C)CC5)c(O)c4c3C2=O)NC(=O)/C(C)=C\C=C\[C@H](C)[C@H](O)[C@@H](C)[C@@H](O)[C@@H](C)[C@H](OC(C)=O)[C@@H]1C [RIFAMPIN] | 0.5 (≈ 0.608 µM) | 1.5 (≈ 1.82 µM) | 1.5 (≈ 1.82 µM) | > 95 | > 62.5
CCCCCCCC/C=N/NC(=O)c1cnc2ccc(F)cc2c1N[C@@H](CSc1ccccc1)CC(=O)N(C)C | 1 (≈ 1.77 µM) | 5 (≈ 8.84 µM) | 10 (≈ 17.7 µM) | > 95 | > 62.5
COc1ccc(/C=N/NC(=O)c2cnc3c(C(F)(F)F)cccc3c2N[C@@H](CSc2ccccc2)CC(=O)N(C)C)c(F)c1 | 10 (≈ 15.9 µM) | > 100 | > 100 | 90 | –
